According to ChEMBL document CHEMBL2146434, “Synthesis and biological evaluation of new amino acid and dipeptide derivatives of neocryptolepine as anticancer agents” (J Med Chem, 2012):

What was measured:
Mus musculus [1] = test: Toxicity in C57BL/6 mouse xenografted with mouse LLC cells assessed as body weight loss at 30 mg/kg/day, sc administered on day 9 to day 12 of tumor implantation; assay type: organism-based; parameters: route subcutaneous; conditions: in vivo
Method in brief: (§1)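 Mouse Lewis lung carcinoma (LLC) cells inoculated sc into mice. Daily dosing from day 9: 15 mg kg⁻¹ day⁻¹ through day 13 or 30 mg kg⁻¹ day⁻¹ through day 12; 25 or 50 mg kg⁻¹ day⁻¹ through day 13. Route is given as ip in tables and text but sc in figure legends. Body weight monitored for loss alongside tumor growth. Single 100 mg/kg cyclophosphamide dose as cytostatic control.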

Mus musculus [2] = test: Toxicity in C57BL/6 mouse xenografted with mouse LLC cells assessed as body weight loss at 15 mg/kg/day, sc administered on day 9 to day 13 of tumor implantation; assay type: organism-based; parameters: route subcutaneous; conditions: in vivo
Method in brief: (§2)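 Body weight was tracked in C57BL/6 mice bearing subcutaneously inoculated LLC during therapy given daily from day 9 to day 13. A single 100 mg/kg dose of cyclophosphamide served as the cytostatic control group.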

Mus musculus [3] = test: Toxicity in C57BL/6 mouse xenografted with mouse LLC cells assessed as body weight loss at 30 mg/kg/day, ip administered on day 9 to day 12 of tumor implantation; assay type: organism-based; parameters: route intraperitoneal; conditions: in vivo; method in brief: as §1
KB = test: Cytotoxicity against human KB cells after 72 hrs by SRB assay; assay type: functional, cell-based
A549 = test: Cytotoxicity against human A549 cells after 72 hrs by SRB assay; assay type: functional, cell-based; conditions: A549, 72 h
Method in brief: (§3)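 IC50 is the compound concentration giving 50% inhibition of cell proliferation. It was determined on normal mouse BALB/3T3 fibroblasts and on human A549, MCF-7 and LoVo cancer lines, with doxorubicin hydrochloride and DiMIQ as reference compounds.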

MCF7 = test: Cytotoxicity against human MCF7 cells after 72 hrs by SRB assay; assay type: functional, cell-based; conditions: MCF7, 72 h; method in brief: as §3
LoVo = test: Cytotoxicity against human LoVo cells after 72 hrs by SRB assay; assay type: functional, cell-based; method in brief: as §3
[4] = test system: Lewis lung carcinoma cell line; test: Antineoplastic activity against mouse LLC cells xenografted in C57BL/6 mouse assessed as tumor growth inhibition at 25 mg/kg/day, ip administered on day 9 to day 13 of tumor implantation measured on day 11; assay type: functional; conditions: route intraperitoneal, read-out: TGI
Method in brief: (§4)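 Mice bore Lewis lung carcinoma (LLC) inoculated subcutaneously and received test agents intraperitoneally at 15–50 mg kg⁻¹ day⁻¹ from day 9 or day 10. A single 100 mg/kg cyclophosphamide dose was the cytostatic control. Tumor growth was followed as the group median, and TGI% was calculated from medians versus untreated controls. Significance was tested by nonparametric Kruskal–Wallis multiple comparison, p < 0.05.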

[5] = test system: Lewis lung carcinoma cell line; test: Antineoplastic activity against mouse LLC cells xenografted in C57BL/6 mouse assessed as tumor growth inhibition at 25 mg/kg/day, ip administered on day 9 to day 13 of tumor implantation measured on day 14; assay type: functional; conditions: route intraperitoneal, read-out: TGI; method in brief: as §4
[6] = test system: Lewis lung carcinoma cell line; test: Antineoplastic activity against mouse LLC cells xenografted in C57BL/6 mouse assessed as tumor growth inhibition at 25 mg/kg/day, ip administered on day 9 to day 13 of tumor implantation measured on day 16; assay type: functional; conditions: route intraperitoneal, read-out: TGI; method in brief: as §4
[7] = test system: Lewis lung carcinoma cell line; test: Antineoplastic activity against mouse LLC cells xenografted in C57BL/6 mouse assessed as tumor growth inhibition at 25 mg/kg/day, ip administered on day 9 to day 13 of tumor implantation measured on day 18; assay type: functional; conditions: route intraperitoneal, read-out: TGI; method in brief: as §4
[8] = test system: Lewis lung carcinoma cell line; test: Antineoplastic activity against mouse LLC cells xenografted in C57BL/6 mouse assessed as tumor growth inhibition at 25 mg/kg/day, ip administered on day 9 to day 13 of tumor implantation measured on day 21; assay type: functional; conditions: route intraperitoneal, read-out: TGI; method in brief: as §4
[9] = test system: Lewis lung carcinoma cell line; test: Antineoplastic activity against mouse LLC cells xenografted in C57BL/6 mouse assessed as tumor growth inhibition at 25 mg/kg/day, ip administered on day 9 to day 13 of tumor implantation measured on day 23; assay type: functional; conditions: route intraperitoneal, read-out: TGI; method in brief: as §4
[10] = test system: Lewis lung carcinoma cell line; test: Antineoplastic activity against mouse LLC cells xenografted in C57BL/6 mouse assessed as tumor growth inhibition at 50 mg/kg/day, ip administered on day 9 to day 13 of tumor implantation measured on day 11; assay type: functional; conditions: route intraperitoneal, read-out: TGI; method in brief: as §4
[11] = test system: Lewis lung carcinoma cell line; test: Antineoplastic activity against mouse LLC cells xenografted in C57BL/6 mouse assessed as tumor growth inhibition at 50 mg/kg/day, ip administered on day 9 to day 13 of tumor implantation measured on day 14; assay type: functional; conditions: route intraperitoneal, read-out: TGI; method in brief: as §4
[12] = test system: Lewis lung carcinoma cell line; test: Antineoplastic activity against mouse LLC cells xenografted in C57BL/6 mouse assessed as tumor growth inhibition at 50 mg/kg/day, ip administered on day 9 to day 13 of tumor implantation measured on day 16; assay type: functional; conditions: route intraperitoneal, read-out: TGI; method in brief: as §4
[13] = test system: Lewis lung carcinoma cell line; test: Antineoplastic activity against mouse LLC cells xenografted in C57BL/6 mouse assessed as tumor growth inhibition at 50 mg/kg/day, ip administered on day 9 to day 13 of tumor implantation measured on day 18; assay type: functional; conditions: route intraperitoneal, read-out: TGI; method in brief: as §4
[14] = test system: Lewis lung carcinoma cell line; test: Antineoplastic activity against mouse LLC cells xenografted in C57BL/6 mouse assessed as tumor growth inhibition at 50 mg/kg/day, ip administered on day 9 to day 13 of tumor implantation measured on day 21; assay type: functional; conditions: route intraperitoneal, read-out: TGI; method in brief: as §4
[15] = test system: Lewis lung carcinoma cell line; test: Antineoplastic activity against mouse LLC cells xenografted in C57BL/6 mouse assessed as tumor growth inhibition at 50 mg/kg/day, ip administered on day 9 to day 13 of tumor implantation measured on day 23; assay type: functional; conditions: route intraperitoneal, read-out: TGI; method in brief: as §4
Mus musculus [16] = test: Toxicity in C57BL/6 mouse xenografted with mouse LLC cells assessed as body weight loss at 15 mg/kg/day, ip administered on day 9 to day 13 of tumor implantation; assay type: organism-based; parameters: route intraperitoneal; conditions: in vivo; method in brief: as §2
Mus musculus [17] = test: Toxicity in C57BL/6 mouse xenografted with mouse LLC cells assessed as body weight loss at 25 mg/kg/day, sc administered on day 9 to day 13 of tumor implantation; assay type: organism-based; parameters: route subcutaneous; conditions: in vivo; method in brief: as §2
Mus musculus [18] = test: Toxicity in C57BL/6 mouse xenografted with mouse LLC cells assessed as body weight loss at 50 mg/kg/day, sc administered on day 9 to day 13 of tumor implantation; assay type: organism-based; parameters: route subcutaneous; conditions: in vivo; method in brief: as §1
[19] = Dissociation constant, pKa of the compound in PBS buffer at 5 uM at pH 2 to 10 by UV-spectrophotometric analysis; assay type: physicochemical
Method in brief: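 UV spectrophotometric titration at a final compound concentration of 5 μM. At this concentration the absorbance–concentration relationship stayed linear. pKa was read from spectral changes across pH.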

[20] = Octanol-water partition coefficient, log P of the compound in citric buffer at pH 2.5 by spectrophotometric analysis; assay type: physicochemical
Method in brief: (§5)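 Octanol–water partitioning, with log P defined as log(C_octanol/C_water). Compound in the aqueous phase was measured spectrophotometrically, and octanol content was obtained by subtracting the supernatant concentration from the total. Values are the mean of two independent experiments, each run in triplicate.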

[21] = Octanol-water partition coefficient, log P of the compound in PBS buffer at pH 7.4 by spectrophotometric analysis; assay type: physicochemical; method in brief: as §5
[22] = Toxicity in human erythrocytes assessed as hemolysis at 0.3 mM after 30 mins by spectrophotometric analysis; assay type: cell-based, Erythrocyte; conditions: read-out: Activity
Method in brief: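 Human erythrocyte suspension under isotonic conditions (pH 7.4, hematocrit 50%). Compound added across a concentration series and incubated 30 min at 37 °C before hemolysis was scored. Mean ± SD of three individual determinations. Statistics by Mann–Whitney U test, p < 0.05.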

[23] = Solubility of the compound in water; assay type: physicochemical; conditions: buffer
Mus musculus [24] = test: Toxicity in C57BL/6 mouse xenografted with mouse LLC cells at 25 to 50 mg/kg/day, ip administered on day 9 to day 13 of tumor implantation; assay type: organism-based; parameters: route intraperitoneal; conditions: in vivo; method in brief: as §1
[25] = test system: Lewis lung carcinoma cell line; test: Antineoplastic activity against mouse LLC cells xenografted in C57BL/6 mouse assessed as tumor growth inhibition at 100 mg/kg/day measured on day 17; conditions: 408 h, read-out: TGI
[26] = test system: Lewis lung carcinoma cell line; test: Antineoplastic activity against mouse LLC cells xenografted in C57BL/6 mouse assessed as tumor growth inhibition at 100 mg/kg/day measured on day 11; conditions: 264 h, read-out: TGI
[27] = test system: Lewis lung carcinoma cell line; test: Antineoplastic activity against mouse LLC cells xenografted in C57BL/6 mouse assessed as tumor growth inhibition at 100 mg/kg/day measured on day 14; conditions: 336 h, read-out: TGI
[28] = test system: Lewis lung carcinoma cell line; test: Antineoplastic activity against mouse LLC cells xenografted in C57BL/6 mouse assessed as tumor growth inhibition at 100 mg/kg/day measured on day 16; conditions: 384 h, read-out: TGI
[29] = test system: Lewis lung carcinoma cell line; test: Antineoplastic activity against mouse LLC cells xenografted in C57BL/6 mouse assessed as tumor growth inhibition at 100 mg/kg/day measured on day 18; conditions: 432 h, read-out: TGI
[30] = test system: Lewis lung carcinoma cell line; test: Antineoplastic activity against mouse LLC cells xenografted in C57BL/6 mouse assessed as tumor growth inhibition at 100 mg/kg/day measured on day 21; conditions: 504 h, read-out: TGI
[31] = test system: Lewis lung carcinoma cell line; test: Antineoplastic activity against mouse LLC cells xenografted in C57BL/6 mouse assessed as tumor growth inhibition at 100 mg/kg/day measured on day 23; conditions: 552 h, read-out: TGI
[32] = test system: Lewis lung carcinoma cell line; test: Antineoplastic activity against mouse LLC cells xenografted in C57BL/6 mouse assessed as tumor growth inhibition at 100 mg/kg/day measured on day 12; conditions: 288 h, read-out: TGI
[33] = test system: Lewis lung carcinoma cell line; test: Antineoplastic activity against mouse LLC cells xenografted in C57BL/6 mouse assessed as tumor growth inhibition at 100 mg/kg/day measured on day 19; conditions: 456 h, read-out: TGI
[34] = test system: Lewis lung carcinoma cell line; test: Antineoplastic activity against mouse LLC cells xenografted in C57BL/6 mouse assessed as tumor growth inhibition at 100 mg/kg/day measured on day 24; conditions: 576 h, read-out: TGI

Cc1c2c3cc(NC(=O)CNC(=O)CN)ccc3nc-2n(C)c2ccccc12.Cl.Cl
Activity (Mus musculus [1]): <= 15% | Activity (Mus musculus [2]): <= 15% | Activity (Mus musculus [3]): <= 15% | IC50 (KB): 4650 nM | IC50 (A549): 900 nM | IC50 (MCF7): 2700 nM | IC50 (LoVo): 730 nM | inhibition in vivo at 25 mg/kg/day [4]: 37.4% | inhibition in vivo at 25 mg/kg/day [5]: 31.8% | inhibition in vivo at 25 mg/kg/day [6]: 27.2% | inhibition in vivo at 25 mg/kg/day [7]: 22.4% | inhibition in vivo at 25 mg/kg/day [8]: 28% | inhibition in vivo at 25 mg/kg/day [9]: 35.8% | inhibition in vivo at 50 mg/kg/day [10]: 46.9% | inhibition in vivo at 50 mg/kg/day [11]: 62.6% | inhibition in vivo at 50 mg/kg/day [12]: 52.2% | inhibition in vivo at 50 mg/kg/day [13]: 38.3% | inhibition in vivo at 50 mg/kg/day [14]: 29.3% | inhibition in vivo at 50 mg/kg/day [15]: 42.9% | Activity (Mus musculus [16]): <= 15% | Activity (Mus musculus [17]): <= 15% | Activity (Mus musculus [18]): <= 15% | pKa at 5 µM [19]: 7.5 | logP [20]: -1.9 | logD [21]: -0.2 | hemolysis at 0.5 h, 300 µM [22]: 9.97% | solubility [23]: soluble | Activity (Mus musculus [24]): Non-toxic

O=P1(N(CCCl)CCCl)NCCCO1 (stereo not drawn) [CYCLOPHOSPHAMIDE ANHYDROUS]
inhibition in vivo at 100 mg/kg/day [25]: 37% | inhibition in vivo at 100 mg/kg/day [26]: 49.8% | inhibition in vivo at 100 mg/kg/day [27]: 36.8% | inhibition in vivo at 100 mg/kg/day [28]: 31.9% | inhibition in vivo at 100 mg/kg/day [29]: 12.5% | inhibition in vivo at 100 mg/kg/day [30]: 21.3% | inhibition in vivo at 100 mg/kg/day [31]: 30.4% | inhibition in vivo at 100 mg/kg/day [32]: 24.1% | inhibition in vivo at 100 mg/kg/day [33]: 40% | inhibition in vivo at 100 mg/kg/day [34]: 0%
